Assay results as given in ChEMBL document CHEMBL1156266, “Antisense oligonucleotides containing conformationally constrained 2',4'-(N-methoxy)aminomethylene and 2',4'-aminooxymethylene and 2'-O,4'-C-aminomethylene bridged nucleoside analogues show improved potency in animal models” (J Med Chem, 2010).
pIC50: −log10 of the molar value. Active and inactive are the calls of the source. The rule behind the calls is not given here.

Key:
Nucleic Acid = assay: Binding affinity to mouse PTEN mRNA assessed as melting temperature at 4 uM by thermal denaturation assay; assay type: nucleic-acid assay
Method in brief: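 Duplex with complementary length-matched RNA; UV absorbance versus temperature curves in 100 mM Na+, 10 mM phosphate, 0.1 mM EDTA, 4 μM each strand. Tm is the average of two experiments.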

Mus musculus [1] = assay: Toxicity in BALB/c mouse assessed as effect on liver weight at 0.5 to 14.8 mg/kg, ip administered twice a week for 3 weeks measured after 72 hrs of last dose; assay type: organism-based; design: dose 0.5-14.8 mg/kg, route intraperitoneal; details: in vivo
Method in brief: (§1)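 Male Balb/c mice, ip ASO in PBS twice weekly for 3 weeks at four dose levels. Body weight recorded before each dose. Killed 3 days after last dose. Organ weights normalized to body weight, expressed relative to the saline-treated group.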

Mus musculus [2] = assay: Toxicity in BALB/c mouse assessed as effect on kidney weight at 0.5 to 14.8 mg/kg, ip administered twice a week for 3 weeks measured after 72 hrs of last dose; assay type: organism-based; design: dose 0.5-14.8 mg/kg, route intraperitoneal; details: in vivo; method in brief: as §1
Mus musculus [3] = assay: Toxicity in BALB/c mouse assessed as effect on body weight at 0.5 to 14.8 mg/kg, ip administered twice a week for 3 weeks measured after 72 hrs of last dose; assay type: organism-based; design: dose 0.5-14.8 mg/kg, route intraperitoneal; details: in vivo; method in brief: as §1
Mus musculus [4] = assay: Reduction in PTEN mRNA expression in ip dosed BALB/c mouse liver administered twice a week for 3 weeks measured after 72 hrs of last dose by RT-PCR analysis; assay type: functional
Method in brief: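 Male Balb/c mice, 6-week-old, ASO in PBS ip twice weekly for 3 weeks, four dose levels. Killed 72 h after last dose. Liver homogenized in guanidine isothiocyanate buffer, RNA column-purified. PTEN RNA by fluorescence qRT-PCR, normalized to cyclophilin A. Errors are SD.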

[5] = Reduction in PTEN mRNA expression in mouse bEND.3 cells after 24 hrs by qRT-PCR analysis; assay type: functional, cell-based; details: for pIC50: BEND3, 24 h
Method in brief: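 bEnd.3 cells in DMEM/10% FBS, seeded at 1 × 10^4 cells/well the day before. Transfected 4 h at 37 °C with Lipofectin 3 μg/mL in OptiMEM, eight 1:2 dilutions (40 nM to 312.5 pM), then refed with complete medium for 24 h. PTEN RNA by qRT-PCR, normalized to cyclophilin A, as % untreated control. Triplicate plates. IC50 from sigmoidal fit, top 100%, bottom 0%.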

Mus musculus [6] = assay: Hepatotoxicity in BALB/c mouse assessed as liver ALT level at 0.5 to 14.8 mg/kg, ip administered twice a week for 3 weeks measured after 72 hrs of last dose; assay type: toxicity, organism-based; design: dose 0.5-14.8 mg/kg, route intraperitoneal; details: in vivo
Method in brief: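 Male 6-week-old Balb/c mice dosed ip in PBS twice weekly for 3 weeks: 0.7–23 mg/kg (four levels) or 0.5–14.6/14.8 mg/kg. Killed 72 h after final dose. Plasma from cardiac-puncture blood, ALT on clinical bioanalyzer. Errors are SD.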

Mus musculus [7] = assay: Reduction in PTEN mRNA expression in BALB/c mouse liver at 37 mg/kg, ip administered once a week for 3 weeks measured after 72 hrs of last dose by RT-PCR analysis; assay type: functional, organism-based; design: dose 37 mg/kg

Compound | Tm (Nucleic Acid) | pIC50 [5] | Activity (Mus musculus [1]) | Activity (Mus musculus [2]) | Activity (Mus musculus [3]) | Activity (Mus musculus [4]) | ED50 (Mus musculus [4]) | Activity [5] | Activity (Mus musculus [6]) | Activity (Mus musculus [7])
Cc1cn([C@@H]2O[C@]3(CO)CON(C)[C@@H]2[C@@H]3OP(O)(=S)OC[C@]23CON(C)[C@@H]([C@H](n4cc(C)c(=O)[nH]c4=O)O2)[C@@H]3OP(O)(=S)OC[C@H]2O[C@@H](n3cc(C)c(=O)[nH]c3=O)C[C@@H]2OP(O)(=S)OC[C@H]2O[C@@H](n3cnc4c(N)ncnc43)[C@H](O)[C@@H]2OP(O)(=S)OC[C@H]2O[C@@H](n3cnc4c(=O)[nH]c(N)nc43)[C@H](O)[C@@H]2OP(O)(=S)OC[C@H]2O[C@@H](n3ccc(N)nc3=O)[C@H](O)[C@@H]2OP(O)(=S)OC[C@H]2O[C@@H](n3cnc4c(N)ncnc43)[C@H](O)[C@@H]2OP(O)(=S)OC[C@H]2O[C@@H](n3ccc(N)nc3=O)[C@H](O)[C@@H]2OP(O)(=S)OC[C@H]2O[C@@H](n3cc(C)c(=O)[nH]c3=O)C[C@@H]2OP(O)(=S)OC[C@H]2O[C@@H](n3cnc4c(=O)[nH]c(N)nc43)[C@H](O)[C@@H]2OP(O)(=S)OC[C@H]2O[C@@H](n3cnc4c(=O)[nH]c(N)nc43)[C@H](O)[C@@H]2OP(O)(=S)OC[C@H]2O[C@@H](n3ccc(N)nc3=O)[C@H](O)[C@@H]2OP(O)(=S)OC[C@]23CON(C)[C@@H]([C@H](n4cc(C)c(N)nc4=O)O2)[C@@H]3OP(O)(=S)OC[C@]23CON(C)[C@@H]([C@H](n4cc(C)c(=O)[nH]c4=O)O2)[C@@H]3O)c(=O)nc1N (stereo not given in full) | 55.4 °C | 8.47 | Non-toxic | Non-toxic | Non-toxic | Dose-dependent effect | 11 mg/kg | Dose-dependent effect | Non-toxic | 
Cc1cn([C@@H]2O[C@]3(CO)CNO[C@@H]2[C@@H]3OP(O)(=S)OC[C@]23CNO[C@@H]([C@H](n4cc(C)c(=O)[nH]c4=O)O2)[C@@H]3OP(O)(=S)OC[C@H]2O[C@@H](n3cc(C)c(=O)[nH]c3=O)C[C@@H]2OP(O)(=S)OC[C@H]2O[C@@H](n3cnc4c(N)ncnc43)[C@H](O)[C@@H]2OP(O)(=S)OC[C@H]2O[C@@H](n3cnc4c(=O)[nH]c(N)nc43)[C@H](O)[C@@H]2OP(O)(=S)OC[C@H]2O[C@@H](n3ccc(N)nc3=O)[C@H](O)[C@@H]2OP(O)(=S)OC[C@H]2O[C@@H](n3cnc4c(N)ncnc43)[C@H](O)[C@@H]2OP(O)(=S)OC[C@H]2O[C@@H](n3ccc(N)nc3=O)[C@H](O)[C@@H]2OP(O)(=S)OC[C@H]2O[C@@H](n3cc(C)c(=O)[nH]c3=O)C[C@@H]2OP(O)(=S)OC[C@H]2O[C@@H](n3cnc4c(=O)[nH]c(N)nc43)[C@H](O)[C@@H]2OP(O)(=S)OC[C@H]2O[C@@H](n3cnc4c(=O)[nH]c(N)nc43)[C@H](O)[C@@H]2OP(O)(=S)OC[C@H]2O[C@@H](n3ccc(N)nc3=O)[C@H](O)[C@@H]2OP(O)(=S)OC[C@]23CNO[C@@H]([C@H](n4cc(C)c(N)nc4=O)O2)[C@@H]3OP(O)(=S)OC[C@]23CNO[C@@H]([C@H](n4cc(C)c(=O)[nH]c4=O)O2)[C@@H]3O)c(=O)nc1N (stereo not given in full) | 57.7 °C | 8.49 |  |  |  |  | > 37 mg/kg | Dose-dependent effect |  | inactive
Cc1cn([C@H]2C[C@H](OP(O)(=S)OC[C@H]3O[C@@H](n4cnc5c(=O)[nH]c(N)nc54)[C@H](O)[C@@H]3OP(O)(=S)OC[C@H]3O[C@@H](n4cnc5c(=O)[nH]c(N)nc54)[C@H](O)[C@@H]3OP(O)(=S)OC[C@H]3O[C@@H](n4ccc(N)nc4=O)[C@H](O)[C@@H]3OP(O)(=S)OC[C@]34CO[C@@H]([C@H](n5ccc(N)nc5=O)O3)[C@@H]4OP(O)(=S)OC[C@]34CO[C@@H]([C@H](n5ccc(=O)[nH]c5=O)O3)[C@@H]4O)[C@@H](COP(O)(=S)O[C@H]3[C@@H](O)[C@H](n4ccc(N)nc4=O)O[C@@H]3COP(O)(=S)O[C@H]3[C@@H](O)[C@H](n4cnc5c(N)ncnc54)O[C@@H]3COP(O)(=S)O[C@H]3[C@@H](O)[C@H](n4ccc(N)nc4=O)O[C@@H]3COP(O)(=S)O[C@H]3[C@@H](O)[C@H](n4cnc5c(=O)[nH]c(N)nc54)O[C@@H]3COP(O)(=S)O[C@H]3[C@@H](O)[C@H](n4cnc5c(N)ncnc54)O[C@@H]3COP(O)(=S)O[C@H]3C[C@H](n4cc(C)c(=O)[nH]c4=O)O[C@@H]3COP(O)(=S)O[C@H]3[C@H]4OC[C@@]3(COP(O)(=S)O[C@H]3[C@H]5OC[C@@]3(CO)O[C@H]5n3ccc(N)nc3=O)O[C@H]4n3ccc(=O)[nH]c3=O)O2)c(=O)[nH]c1=O (stereo not given in full) | 58 °C |  |  |  |  |  |  |  |  | 

Second part, led by results:

Tm (Nucleic Acid) | pIC50 [5] | Compound | Activity (Mus musculus [1]) | Activity (Mus musculus [2]) | Activity (Mus musculus [3]) | Activity (Mus musculus [4]) | ED50 (Mus musculus [4]) | Activity [5] | Activity (Mus musculus [6]) | Activity (Mus musculus [7])
48.5 °C |  | Cc1cn([C@H]2C[C@H](OP(O)(=S)OC[C@H]3O[C@@H](n4cnc5c(=O)[nH]c(N)nc54)[C@H](O)[C@@H]3OP(O)(=S)OC[C@H]3O[C@@H](n4cnc5c(=O)[nH]c(N)nc54)[C@H](O)[C@@H]3OP(O)(=S)OC[C@H]3O[C@@H](n4ccc(N)nc4=O)[C@H](O)[C@@H]3OP(O)(=S)OC[C@H]3O[C@@H](n4ccc(N)nc4=O)[C@H](O)[C@@H]3OP(O)(=S)OC[C@H]3O[C@@H](n4cc(C)c(=O)[nH]c4=O)C[C@@H]3O)[C@@H](COP(O)(=S)O[C@H]3[C@@H](O)[C@H](n4ccc(N)nc4=O)O[C@@H]3COP(O)(=S)O[C@H]3[C@@H](O)[C@H](n4cnc5c(N)ncnc54)O[C@@H]3COP(O)(=S)O[C@H]3[C@@H](O)[C@H](n4ccc(N)nc4=O)O[C@@H]3COP(O)(=S)O[C@H]3[C@@H](O)[C@H](n4cnc5c(=O)[nH]c(N)nc54)O[C@@H]3COP(O)(=S)O[C@H]3[C@@H](O)[C@H](n4cnc5c(N)ncnc54)O[C@@H]3COP(O)(=S)O[C@H]3C[C@H](n4cc(C)c(=O)[nH]c4=O)O[C@@H]3COP(O)(=S)O[C@H]3C[C@H](n4cc(C)c(=O)[nH]c4=O)O[C@@H]3COP(O)(=S)O[C@H]3[C@@H](O)[C@H](n4ccc(N)nc4=O)O[C@@H]3CO)O2)c(=O)[nH]c1=O (stereo not given in full) |  |  |  |  |  |  |  | 
51.3 °C | 7.46 | COCCO[C@@H]1[C@H](O)[C@@H](COP(O)(=S)O[C@H]2[C@@H](OCCOC)[C@H](n3ccc(N)nc3=O)O[C@@H]2COP(O)(=S)O[C@H]2[C@@H](O)[C@H](n3ccc(N)nc3=O)O[C@@H]2COP(O)(=S)O[C@H]2[C@@H](O)[C@H](n3cnc4c(=O)[nH]c(N)nc43)O[C@@H]2COP(O)(=S)O[C@H]2[C@@H](O)[C@H](n3cnc4c(=O)[nH]c(N)nc43)O[C@@H]2COP(O)(=S)O[C@H]2C[C@H](n3cc(C)c(=O)[nH]c3=O)O[C@@H]2COP(O)(=S)O[C@H]2[C@@H](O)[C@H](n3ccc(N)nc3=O)O[C@@H]2COP(O)(=S)O[C@H]2[C@@H](O)[C@H](n3cnc4c(N)ncnc43)O[C@@H]2COP(O)(=S)O[C@H]2[C@@H](O)[C@H](n3ccc(N)nc3=O)O[C@@H]2COP(O)(=S)O[C@H]2[C@@H](O)[C@H](n3cnc4c(=O)[nH]c(N)nc43)O[C@@H]2COP(O)(=S)O[C@H]2[C@@H](O)[C@H](n3cnc4c(N)ncnc43)O[C@@H]2COP(O)(=S)O[C@H]2C[C@H](n3cc(C)c(=O)[nH]c3=O)O[C@@H]2COP(O)(=S)O[C@H]2[C@@H](OCCOC)[C@H](n3ccc(=O)[nH]c3=O)O[C@@H]2COP(O)(=S)O[C@H]2[C@@H](OCCOC)[C@H](n3ccc(N)nc3=O)O[C@@H]2CO)O[C@H]1n1ccc(=O)[nH]c1=O (stereo not given in full) |  |  |  |  | > 45 mg/kg | Dose-dependent effect |  | 
